Measurements from different studies.
Each line is one published result; the experiments were not run side by side.
Target: Misshapen-like kinase 1 (MINK1, Homo sapiens, UniProt Q8N4C8)

SMILES | test | conditions | quantity | result
Cn1cncc1[C@@](O)(COc1ccc(C#N)cc1-c1ccc(OC(F)(F)F)cc1)c1ccc(C#N)cc1 | cell-free assay, competition with immobilised ligand | 1 µM | remaining binding | 100%
CC(C)(C)c1cc(C=C(C#N)C#N)cc(Br)c1O | enzyme activity, inhibitor | 0.5 µM | remaining activity | 111%
C#Cc1n[nH]c2c(-c3cn([C@@H](C)c4ccccc4)c(=O)[nH]c3=O)cc(F)cc12 | enzyme activity, inhibitor | 0.1 µM | inhibition | 2%
Nc1ncc(-c2nc(N3CCOCC3)nc(N3CCOCC3)n2)c(C(F)F)n1 | binding, competition with immobilised ligand | 10 µM | remaining binding | 66%
O=c1[nH]c2ccccc2n1C1CCN(Cc2ccc(-c3[nH]c4cc5ncnc5cc4nc3-c3ccccc3)cc2)CC1 | cell-free assay | 0.5 µM | remaining signal | 103%
Cn1cc(-c2cc(F)cc(N3CCn4c(cc5c4CCCC5)C3=O)c2CO)cc(Nc2ccc(N3CCN(C4COC4)CC3)cn2)c1=O | enzyme activity, inhibitor | 0.1 µM | inhibition | 12%
Cc1nn(C)cc1-c1nc2c(N3CCN(Cc4ccc(Cl)cc4)CC3)c(Cl)cnc2[nH]1 | binding, competition with immobilised ligand | 1 µM | remaining binding | 84%
C#Cc1n[nH]c2c(-c3cn([C@@H](C)c4ccccn4)c(=O)[nH]c3=O)cc(F)cc12 | enzyme activity, inhibitor | 0.1 µM | inhibition | 5.6%
Cn1cc(-c2cccc(N3CCc4c(sc5c4CC(C)(C)C5)C3=O)c2CO)cc(Nc2ccncn2)c1=O | enzyme activity, inhibitor | 1 µM | inhibition | 11%
N#CC1(c2ccccn2)CCN(Cc2cc(C(=O)O)c(=O)n3ccccc23)CC1 | cell-free assay, competition with immobilised ligand | 1 µM | remaining binding | 92%
